Activity calls are given as the source filed them. Unless noted, the calls are words filed in the database; no cut-off is given here.
Tested on: not listed separately
Assay: Cytotoxicity against human MT4 cells after 96 hrs by MTT assay
Format: cell-based
Details: MT4 cells
In short: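 Exponentially growing MT-4 cells at 1 × 10^5 cells/mL in RPMI-1640 with 10% FCS, exposed to serial compound dilutions at 37 °C, 5% CO2. Viability by MTT after 96 h; CC50 is the concentration reducing viability of mock-infected cells by 50%.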

**Q.** Which CC50 at 96 h does the source give for CCC(=O)Nc1ccc(-c2nc3cc(C(F)(F)F)ccc3n2C)cc1 here?
**A.** 8 µM

**Q.** For Oc1ccc(-c2nc3cc(C(F)(F)F)ccc3[nH]2)cc1, which CC50 at 96 h is on record?
**A.** 17 µM

**Q.** For O=C(CCl)Nc1ccc(-c2nc3cc(C(F)(F)F)ccc3n2C23CC4CC(CC(C4)C2)C3)cc1, which CC50 at 96 h is on record?
**A.** 0.3 µM

**Q.** Which CC50 at 96 h does the source give for CCC(=O)Nc1ccc(-c2nc3cc(C(F)(F)F)ccc3n2C23CC4CC(CC(C4)C2)C3)cc1 here?
**A.** 86 µM

Tested on: Human alphaherpesvirus 1
Assay: Antiviral activity against HSV1 KOS infected in african green monkey Vero cells after 3 days by plaque reduction assay
Format: functional, organism-based
Details: Human alphaherpesvirus 1, KOS, 72 h
In short: (§1)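 Plaque reduction assay. Vero 76 cells at 2 × 10^5/well, grown overnight to confluence in D-MEM with 10% FBS. Infected 2 h with 50–100 PFU/well, unadsorbed virus removed. Overlay of D-MEM with 1% inactivated FBS and 0.75% methylcellulose, with or without serial compound dilutions. Incubated at 37 °C for 3 days (HSV-1 KOS, CVB-2 Ohio-1) or 5 days (RSV A2). Fixed and stained with crystal violet in 50% ethanol; plaques counted; EC50 by linear regression.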

**Q.** With CCC(=O)Nc1ccc(-c2nc3cc(C(F)(F)F)ccc3n2C)cc1 as the compound, how does the EC50 read?
**A.** > 100 µM

**Q.** Which EC50 does the source give for Oc1ccc(-c2nc3cc(C(F)(F)F)ccc3[nH]2)cc1 here?
**A.** 25 µM

**Q.** With O=C(CCl)Nc1ccc(-c2nc3cc(C(F)(F)F)ccc3n2C23CC4CC(CC(C4)C2)C3)cc1 as the compound, how does the EC50 read?
**A.** > 100 µM

**Q.** For CCC(=O)Nc1ccc(-c2nc3cc(C(F)(F)F)ccc3n2C23CC4CC(CC(C4)C2)C3)cc1, which EC50 is on record?
**A.** > 100 µM

Tested on: Vaccinia virus
Assay: Antiviral activity against Vaccinia virus Elstree-Lister infected in african green monkey Vero cells after 3 days by plaque reduction assay
Format: functional, organism-based
Details: Orthopoxvirus vaccinia

**Q.** Which Activity does the source give for CCC(=O)Nc1ccc(-c2nc3cc(C(F)(F)F)ccc3n2C)cc1 here?
**A.** inactive

**Q.** For O=C(CCl)Nc1ccc(-c2nc3cc(C(F)(F)F)ccc3n2C23CC4CC(CC(C4)C2)C3)cc1, which Activity is on record?
**A.** inactive

**Q.** For CCC(=O)Nc1ccc(-c2nc3cc(C(F)(F)F)ccc3n2C23CC4CC(CC(C4)C2)C3)cc1, which Activity is on record?
**A.** inactive

Same assay, conditions: Orthopoxvirus vaccinia, 72 h

**Q.** Which EC50 does the source give for Oc1ccc(-c2nc3cc(C(F)(F)F)ccc3[nH]2)cc1 here?
**A.** > 100 µM

Tested on: Mammalian orthoreovirus 1
Assay: Antiviral activity against Reovirus 1 3651 infected in BHK21 cells assessed as protection from virus-induced cytopathogenicity after 3 to 4 days by MTT method
Format: functional, organism-based
Details: BHK-21

**Q.** Which Activity does the source give for CCC(=O)Nc1ccc(-c2nc3cc(C(F)(F)F)ccc3n2C)cc1 here?
**A.** inactive

**Q.** Which Activity does the source give for O=C(CCl)Nc1ccc(-c2nc3cc(C(F)(F)F)ccc3n2C23CC4CC(CC(C4)C2)C3)cc1 here?
**A.** inactive

**Q.** With CCC(=O)Nc1ccc(-c2nc3cc(C(F)(F)F)ccc3n2C23CC4CC(CC(C4)C2)C3)cc1 as the compound, how does the Activity read?
**A.** inactive

Same assay, conditions: Mammalian orthoreovirus 1, 3651, BHK-21

**Q.** For Oc1ccc(-c2nc3cc(C(F)(F)F)ccc3[nH]2)cc1, which EC50 is on record?
**A.** 7 µM

Tested on: Respiratory syncytial virus
Assay: Antiviral activity against RSV A2 infected in african green monkey Vero cells after 5 days by plaque reduction assay
Format: functional, organism-based
Details: not given
In short: as §1

**Q.** With CCC(=O)Nc1ccc(-c2nc3cc(C(F)(F)F)ccc3n2C)cc1 as the compound, how does the Activity read?
**A.** inactive

**Q.** Which Activity does the source give for O=C(CCl)Nc1ccc(-c2nc3cc(C(F)(F)F)ccc3n2C23CC4CC(CC(C4)C2)C3)cc1 here?
**A.** inactive

**Q.** For CCC(=O)Nc1ccc(-c2nc3cc(C(F)(F)F)ccc3n2C23CC4CC(CC(C4)C2)C3)cc1, which Activity is on record?
**A.** inactive

Same assay, conditions: human respiratory syncytial virus, A2, Vero, 120 h

**Q.** For Oc1ccc(-c2nc3cc(C(F)(F)F)ccc3[nH]2)cc1, which EC50 is on record?
**A.** 20 µM

Tested on: Yellow fever virus
Assay: Antiviral activity against Yellow fever virus 17D infected in BHK cells assessed as protection from virus-induced cytopathogenicity after 3 to 4 days by MTT method
Format: functional, organism-based
Details: not given

**Q.** For CCC(=O)Nc1ccc(-c2nc3cc(C(F)(F)F)ccc3n2C)cc1, which EC50 is on record?
**A.** > 100 µM

**Q.** Which EC50 does the source give for Oc1ccc(-c2nc3cc(C(F)(F)F)ccc3[nH]2)cc1 here?
**A.** 12 µM

**Q.** Which EC50 does the source give for O=C(CCl)Nc1ccc(-c2nc3cc(C(F)(F)F)ccc3n2C23CC4CC(CC(C4)C2)C3)cc1 here?
**A.** > 51 µM

**Q.** With CCC(=O)Nc1ccc(-c2nc3cc(C(F)(F)F)ccc3n2C23CC4CC(CC(C4)C2)C3)cc1 as the compound, how does the EC50 read?
**A.** > 100 µM

Tested on: Vesicular stomatitis virus
Assay: Antiviral activity against VSV Indiana lab infected in african green monkey Vero cells after 2 days by plaque reduction assay
Format: functional, organism-based
Details: not given

**Q.** For CCC(=O)Nc1ccc(-c2nc3cc(C(F)(F)F)ccc3n2C)cc1, which Activity is on record?
**A.** inactive

**Q.** Which Activity does the source give for Oc1ccc(-c2nc3cc(C(F)(F)F)ccc3[nH]2)cc1 here?
**A.** inactive

**Q.** For O=C(CCl)Nc1ccc(-c2nc3cc(C(F)(F)F)ccc3n2C23CC4CC(CC(C4)C2)C3)cc1, which Activity is on record?
**A.** inactive

**Q.** Which Activity does the source give for CCC(=O)Nc1ccc(-c2nc3cc(C(F)(F)F)ccc3n2C23CC4CC(CC(C4)C2)C3)cc1 here?
**A.** inactive

Tested on: Poliovirus 1
Assay: Antiviral activity against Polio virus type1 Sabin strain Chat infected in african green monkey Vero cells after 2 days by plaque reduction assay
Format: functional, organism-based, Human poliovirus 1 strain Sabin
Details: Enterovirus C, 48 h

**Q.** Which EC50 does the source give for CCC(=O)Nc1ccc(-c2nc3cc(C(F)(F)F)ccc3n2C)cc1 here?
**A.** > 100 µM

**Q.** For Oc1ccc(-c2nc3cc(C(F)(F)F)ccc3[nH]2)cc1, which EC50 is on record?
**A.** 24 µM

**Q.** With O=C(CCl)Nc1ccc(-c2nc3cc(C(F)(F)F)ccc3n2C23CC4CC(CC(C4)C2)C3)cc1 as the compound, how does the EC50 read?
**A.** > 100 µM

**Q.** Which EC50 does the source give for CCC(=O)Nc1ccc(-c2nc3cc(C(F)(F)F)ccc3n2C23CC4CC(CC(C4)C2)C3)cc1 here?
**A.** > 100 µM

Tested on: not listed separately
Assay: Cytotoxicity against african green monkey Vero cells
Format: cell-based
Details: chlorocebus sabaeus
In short: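 Vero 76 monolayers exposed to serial compound dilutions, run in parallel on the same 24-well plates as the plaque-reduction assays. CC50 is the concentration reducing viability of mock-infected cells by 50%.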

**Q.** With CCC(=O)Nc1ccc(-c2nc3cc(C(F)(F)F)ccc3n2C)cc1 as the compound, how does the CC50 read?
**A.** > 100 µM

**Q.** For Oc1ccc(-c2nc3cc(C(F)(F)F)ccc3[nH]2)cc1, which CC50 is on record?
**A.** > 100 µM

**Q.** For O=C(CCl)Nc1ccc(-c2nc3cc(C(F)(F)F)ccc3n2C23CC4CC(CC(C4)C2)C3)cc1, which CC50 is on record?
**A.** > 100 µM

**Q.** Which CC50 does the source give for CCC(=O)Nc1ccc(-c2nc3cc(C(F)(F)F)ccc3n2C23CC4CC(CC(C4)C2)C3)cc1 here?
**A.** > 100 µM

Tested on: Bovine viral diarrhea virus 1
Assay: Antiviral activity against Bovine viral diarrhea virus NADL infected in MDBK cells assessed as protection from virus-induced cytopathogenicity after 3 to 4 days by MTT method
Format: functional, organism-based, Bovine viral diarrhea virus 1-NADL
Details: Bovine viral diarrhea virus isolates and strains, MDBK
In short: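 Cytopathogenicity protection assay. MDBK cells at 3 × 10^4/well, grown overnight to confluence. Infected with BVDV NADL at m.o.i. 0.01 in MEM-E with 0.5% inactivated FBS, 1 mM Na pyruvate and 1% kanamycin. Serial compound dilutions added after 1 h. After 3–4 days at 37 °C, viability read by MTT; EC50 is the concentration giving 50% protection.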

**Q.** Which EC50 does the source give for CCC(=O)Nc1ccc(-c2nc3cc(C(F)(F)F)ccc3n2C)cc1 here?
**A.** > 100 µM

**Q.** For Oc1ccc(-c2nc3cc(C(F)(F)F)ccc3[nH]2)cc1, which EC50 is on record?
**A.** > 51 µM

**Q.** For O=C(CCl)Nc1ccc(-c2nc3cc(C(F)(F)F)ccc3n2C23CC4CC(CC(C4)C2)C3)cc1, which EC50 is on record?
**A.** > 18 µM

**Q.** With CCC(=O)Nc1ccc(-c2nc3cc(C(F)(F)F)ccc3n2C23CC4CC(CC(C4)C2)C3)cc1 as the compound, how does the EC50 read?
**A.** > 100 µM

Tested on: Human immunodeficiency virus 1
Assay: Antiviral activity against HIV1 3B infected in human MT4 cells assessed as protection from virus-induced cytopathogenicity after 4 days by MTT method
Format: functional, organism-based
Details: not given
In short: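 MT-4 cells, 1 × 10^4/well in RPMI with or without serial compound dilutions, infected with HIV-1 IIIB, 100 CCID50 (m.o.i. 0.01). Protection from virus-induced cytopathogenicity read by MTT.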

**Q.** Which Activity does the source give for CCC(=O)Nc1ccc(-c2nc3cc(C(F)(F)F)ccc3n2C)cc1 here?
**A.** inactive

**Q.** For Oc1ccc(-c2nc3cc(C(F)(F)F)ccc3[nH]2)cc1, which Activity is on record?
**A.** inactive

**Q.** With O=C(CCl)Nc1ccc(-c2nc3cc(C(F)(F)F)ccc3n2C23CC4CC(CC(C4)C2)C3)cc1 as the compound, how does the Activity read?
**A.** inactive

**Q.** For CCC(=O)Nc1ccc(-c2nc3cc(C(F)(F)F)ccc3n2C23CC4CC(CC(C4)C2)C3)cc1, which Activity is on record?
**A.** inactive

Tested on: not listed separately
Assay: Cytotoxicity against BHK cells after 48 to 96 hrs by MTT assay
Format: cell-based, Mesocricetus auratus
Details: hamster
In short: (§2)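 Cell seeding: MDBK at 6 × 10^5 cells/mL in MEM-E with 10% horse serum and 1 mM Na pyruvate; BHK at 1 × 10^6 cells/mL in MEM-E with 10% FBS. Serial compound dilutions, 37 °C, 5% CO2. Viability of mock-infected cells by MTT after 48–96 h; CC50 is the concentration reducing viability by 50%.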

**Q.** Which CC50 does the source give for CCC(=O)Nc1ccc(-c2nc3cc(C(F)(F)F)ccc3n2C)cc1 here?
**A.** > 100 µM

**Q.** Which CC50 does the source give for Oc1ccc(-c2nc3cc(C(F)(F)F)ccc3[nH]2)cc1 here?
**A.** > 100 µM

**Q.** For O=C(CCl)Nc1ccc(-c2nc3cc(C(F)(F)F)ccc3n2C23CC4CC(CC(C4)C2)C3)cc1, which CC50 is on record?
**A.** 51 µM

**Q.** Which CC50 does the source give for CCC(=O)Nc1ccc(-c2nc3cc(C(F)(F)F)ccc3n2C23CC4CC(CC(C4)C2)C3)cc1 here?
**A.** > 100 µM

Tested on: not listed separately
Assay: Cytotoxicity against MDBK cells after 48 to 96 hrs by MTT assay
Format: cell-based, Bos taurus
Details: cattle, MDBK cells
In short: as §2

**Q.** With CCC(=O)Nc1ccc(-c2nc3cc(C(F)(F)F)ccc3n2C)cc1 as the compound, how does the CC50 read?
**A.** > 100 µM

**Q.** For Oc1ccc(-c2nc3cc(C(F)(F)F)ccc3[nH]2)cc1, which CC50 is on record?
**A.** 51 µM

**Q.** With O=C(CCl)Nc1ccc(-c2nc3cc(C(F)(F)F)ccc3n2C23CC4CC(CC(C4)C2)C3)cc1 as the compound, how does the CC50 read?
**A.** 18 µM

**Q.** For CCC(=O)Nc1ccc(-c2nc3cc(C(F)(F)F)ccc3n2C23CC4CC(CC(C4)C2)C3)cc1, which CC50 is on record?
**A.** > 100 µM

Tested on: Coxsackievirus B2
Assay: Antiviral activity against Human coxsackievirus B2 Ohio-1 infected in african green monkey Vero cells after 3 days by plaque reduction assay
Format: functional, organism-based, Coxsackievirus B2 (strain Ohio-1)
Details: Enterovirus B, Vero, 72 h
In short: as §1

**Q.** For CCC(=O)Nc1ccc(-c2nc3cc(C(F)(F)F)ccc3n2C)cc1, which EC50 is on record?
**A.** > 100 µM

**Q.** Which EC50 does the source give for Oc1ccc(-c2nc3cc(C(F)(F)F)ccc3[nH]2)cc1 here?
**A.** 5 µM

**Q.** With O=C(CCl)Nc1ccc(-c2nc3cc(C(F)(F)F)ccc3n2C23CC4CC(CC(C4)C2)C3)cc1 as the compound, how does the EC50 read?
**A.** > 100 µM

**Q.** Which EC50 does the source give for CCC(=O)Nc1ccc(-c2nc3cc(C(F)(F)F)ccc3n2C23CC4CC(CC(C4)C2)C3)cc1 here?
**A.** > 100 µM
